Source: ChEMBL document CHEMBL3232758, “Synthesis and evaluation of carbon-linked analogs of dual orexin receptor antagonist filorexant” (Bioorg Med Chem Lett, 2014)
In brackets after ≈: the same amount, converted by molar mass. Activity calls are given as the source filed them. The rule behind the calls is not given here.

Key:
Orexin receptor type 2 [1] = target: T1, Orexin receptor type 2 (Homo sapiens, UniProt O43614); assay: Binding affinity to human OX2 receptor in cell membrane by in vitro radioligand binding assay; type: cell membranes
T1 sequence (O43614 whole entry): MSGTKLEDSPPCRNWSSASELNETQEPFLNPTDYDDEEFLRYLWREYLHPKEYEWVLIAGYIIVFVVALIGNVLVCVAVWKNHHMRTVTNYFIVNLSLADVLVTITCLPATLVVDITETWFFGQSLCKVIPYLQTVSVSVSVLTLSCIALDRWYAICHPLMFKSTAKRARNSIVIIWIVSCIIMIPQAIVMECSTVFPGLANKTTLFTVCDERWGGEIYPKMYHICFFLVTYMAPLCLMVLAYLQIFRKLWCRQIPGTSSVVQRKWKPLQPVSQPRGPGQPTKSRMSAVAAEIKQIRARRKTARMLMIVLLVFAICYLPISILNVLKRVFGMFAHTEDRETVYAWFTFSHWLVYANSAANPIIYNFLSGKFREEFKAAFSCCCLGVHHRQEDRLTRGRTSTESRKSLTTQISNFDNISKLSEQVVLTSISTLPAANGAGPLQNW
Summary of the method: (§1)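 Radioligand binding to membranes from human cells overexpressing OX1R or OX2R; affinity expressed as Ki.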

[2] = target: T2, Orexin/Hypocretin receptor type 1 (Homo sapiens, UniProt O43613); assay: Binding affinity to human OX1 receptor in cell membrane by in vitro radioligand binding assay; type: cell membranes; summary of the method: as §1
T2 sequence (O43613 whole entry): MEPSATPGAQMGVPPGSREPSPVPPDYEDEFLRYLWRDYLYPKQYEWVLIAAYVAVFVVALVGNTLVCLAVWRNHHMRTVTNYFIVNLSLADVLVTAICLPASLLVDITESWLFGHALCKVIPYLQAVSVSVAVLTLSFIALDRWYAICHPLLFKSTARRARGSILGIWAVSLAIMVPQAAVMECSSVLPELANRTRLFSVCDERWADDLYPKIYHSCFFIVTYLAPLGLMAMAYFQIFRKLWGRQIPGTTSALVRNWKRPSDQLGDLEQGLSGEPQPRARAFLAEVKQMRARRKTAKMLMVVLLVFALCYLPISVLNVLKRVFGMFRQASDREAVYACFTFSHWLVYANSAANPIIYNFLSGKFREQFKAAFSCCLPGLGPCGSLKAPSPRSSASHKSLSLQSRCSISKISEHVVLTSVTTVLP

Orexin receptor type 2 [3] = target: T1, Orexin receptor type 2; assay: Antagonist activity at human OX2 receptor assessed as Ca2+ flux by FLIPR assay; type: functional
[4] = target: T2, Orexin/Hypocretin receptor type 1; assay: Antagonist activity at human OX1 receptor assessed as Ca2+ flux by FLIPR assay; type: functional
Cytochrome P450 3A4 [5] = target: T3, Cytochrome P450 3A4 (Homo sapiens, UniProt P08684); assay: Inhibition of CYP3A4 (unknown origin); type: ADME
T3 sequence (P08684 whole entry): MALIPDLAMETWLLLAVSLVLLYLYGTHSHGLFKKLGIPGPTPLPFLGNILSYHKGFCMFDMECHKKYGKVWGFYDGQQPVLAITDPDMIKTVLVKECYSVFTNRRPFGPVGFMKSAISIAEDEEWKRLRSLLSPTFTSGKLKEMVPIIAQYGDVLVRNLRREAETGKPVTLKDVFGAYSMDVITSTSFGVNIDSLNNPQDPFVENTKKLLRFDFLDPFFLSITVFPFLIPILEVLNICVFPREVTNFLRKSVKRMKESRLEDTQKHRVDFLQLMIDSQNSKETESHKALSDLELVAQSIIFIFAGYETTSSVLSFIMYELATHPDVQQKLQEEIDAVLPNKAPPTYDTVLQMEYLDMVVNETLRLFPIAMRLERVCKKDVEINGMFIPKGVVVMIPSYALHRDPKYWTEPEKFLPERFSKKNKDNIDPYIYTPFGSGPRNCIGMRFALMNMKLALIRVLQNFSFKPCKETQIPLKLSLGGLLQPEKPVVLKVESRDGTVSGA

[6] = Lipophilicity, log D of the compound at pH 7 by HPLC analysis; type: physicochemical; conditions: buffer
Summary of the method: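 High-throughput HPLC logD at pH 7 using a reversed-phase C18 column, with phosphate-buffered saline pH 7 and acetonitrile as mobile phases. The system is calibrated with standards of published shake-flask logD, and logD is read from a linear regression of retention time against logD.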

[7] = Solubility of the compound at pH 7 by HPLC analysis; type: physicochemical; conditions: buffer
[8] = Plasma protein binding in human; type: ADME, cell-free; conditions: read-out: PPB (converted)
[9] = Plasma protein binding in dog; type: ADME, cell-free, Canis lupus familiaris; conditions: read-out: PPB (converted)
[10] = Clearance in iv dosed dog; type: ADME, organism-based, Canis lupus familiaris; conditions: in vivo
[11] = Half life in iv dosed dog; type: ADME, organism-based, Canis lupus familiaris; conditions: in vivo
[12] = target: Voltage-gated inwardly rectifying potassium channel KCNH2 (Homo sapiens, UniProt Q12809); assay: Inhibition of human ERG
Chain of Voltage-gated inwardly rectifying potassium channel KCNH2 (Q12809 whole entry): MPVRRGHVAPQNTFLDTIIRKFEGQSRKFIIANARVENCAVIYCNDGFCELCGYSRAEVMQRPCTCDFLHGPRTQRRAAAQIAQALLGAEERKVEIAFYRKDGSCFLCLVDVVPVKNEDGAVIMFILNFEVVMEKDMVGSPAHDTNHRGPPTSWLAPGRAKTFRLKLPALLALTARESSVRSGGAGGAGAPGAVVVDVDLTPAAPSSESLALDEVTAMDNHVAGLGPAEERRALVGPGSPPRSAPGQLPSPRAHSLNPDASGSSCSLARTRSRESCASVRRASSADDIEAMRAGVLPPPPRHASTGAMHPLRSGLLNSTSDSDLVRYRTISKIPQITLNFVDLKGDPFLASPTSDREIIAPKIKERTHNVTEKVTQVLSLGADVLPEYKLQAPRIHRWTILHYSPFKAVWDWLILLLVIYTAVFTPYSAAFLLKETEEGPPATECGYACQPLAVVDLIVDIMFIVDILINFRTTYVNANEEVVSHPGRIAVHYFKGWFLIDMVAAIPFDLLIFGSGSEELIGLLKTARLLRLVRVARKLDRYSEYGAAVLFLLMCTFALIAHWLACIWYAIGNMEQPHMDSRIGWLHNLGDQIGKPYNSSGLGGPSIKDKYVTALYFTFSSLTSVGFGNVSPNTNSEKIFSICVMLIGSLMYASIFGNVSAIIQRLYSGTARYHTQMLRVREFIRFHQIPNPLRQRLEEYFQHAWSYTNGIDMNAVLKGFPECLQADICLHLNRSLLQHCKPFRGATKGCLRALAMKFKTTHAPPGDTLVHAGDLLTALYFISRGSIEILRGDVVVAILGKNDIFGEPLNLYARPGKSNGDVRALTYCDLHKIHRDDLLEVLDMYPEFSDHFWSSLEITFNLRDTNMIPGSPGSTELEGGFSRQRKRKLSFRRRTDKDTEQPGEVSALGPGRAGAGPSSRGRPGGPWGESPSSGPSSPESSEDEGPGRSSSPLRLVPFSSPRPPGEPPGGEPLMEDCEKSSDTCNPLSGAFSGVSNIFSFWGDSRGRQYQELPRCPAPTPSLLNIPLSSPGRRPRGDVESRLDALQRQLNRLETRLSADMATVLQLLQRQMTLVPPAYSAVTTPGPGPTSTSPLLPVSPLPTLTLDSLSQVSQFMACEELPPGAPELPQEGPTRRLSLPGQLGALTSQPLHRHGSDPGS

Cytochrome P450 2C9 = Cytochrome P450 2C9 (Homo sapiens, UniProt P11712); assay: Inhibition of CYP2C9 (unknown origin); type: ADME
Chain of Cytochrome P450 2C9 (P11712 whole entry): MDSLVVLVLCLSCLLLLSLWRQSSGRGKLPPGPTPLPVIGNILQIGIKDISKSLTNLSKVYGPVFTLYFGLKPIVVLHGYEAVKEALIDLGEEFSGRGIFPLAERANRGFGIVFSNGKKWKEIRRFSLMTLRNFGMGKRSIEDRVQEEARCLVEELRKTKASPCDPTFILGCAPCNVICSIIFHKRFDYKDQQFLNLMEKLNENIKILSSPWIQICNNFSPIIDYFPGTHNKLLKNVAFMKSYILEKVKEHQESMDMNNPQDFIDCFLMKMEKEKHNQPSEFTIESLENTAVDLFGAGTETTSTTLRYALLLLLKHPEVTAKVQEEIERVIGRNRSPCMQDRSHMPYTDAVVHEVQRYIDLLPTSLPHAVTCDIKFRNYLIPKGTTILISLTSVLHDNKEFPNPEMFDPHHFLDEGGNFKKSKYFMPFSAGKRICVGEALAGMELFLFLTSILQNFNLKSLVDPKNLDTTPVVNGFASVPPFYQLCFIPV

Cytochrome P450 2D6 = Cytochrome P450 2D6 (Homo sapiens, UniProt P10635); assay: Inhibition of CYP2D6 (unknown origin); type: ADME
Chain of Cytochrome P450 2D6 (P10635 whole entry): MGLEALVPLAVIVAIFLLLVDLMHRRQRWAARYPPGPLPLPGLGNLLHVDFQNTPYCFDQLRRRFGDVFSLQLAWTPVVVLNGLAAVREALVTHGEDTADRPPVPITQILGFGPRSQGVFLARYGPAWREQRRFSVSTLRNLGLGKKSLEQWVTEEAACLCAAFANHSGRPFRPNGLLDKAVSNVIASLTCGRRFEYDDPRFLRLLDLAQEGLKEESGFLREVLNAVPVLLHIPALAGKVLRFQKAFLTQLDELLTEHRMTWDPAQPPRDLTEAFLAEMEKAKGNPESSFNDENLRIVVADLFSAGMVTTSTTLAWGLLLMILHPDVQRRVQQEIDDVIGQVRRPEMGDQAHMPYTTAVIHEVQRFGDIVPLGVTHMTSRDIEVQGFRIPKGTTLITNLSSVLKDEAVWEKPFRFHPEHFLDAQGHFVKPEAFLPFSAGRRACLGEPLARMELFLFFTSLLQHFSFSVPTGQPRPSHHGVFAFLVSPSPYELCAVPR

Mus musculus [13] = assay: Sleep promoting activity in wild type mouse sleep EEG model assessed as reduction of active wake at 100 mg/kg, po administered during dark or active phase 4 hrs prior to lights on measured for 2 hrs following drug administration; type: functional, organism-based; set-up: dose 100 mg/kg
Summary of the method: (§2)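 Mice carried surgically implanted radiotelemetry transmitters recording EEG and EMG to score vigilance state; wildtype n = 5, OX2R knockout n = 6. Oral 100 mg/kg or vehicle (20% Vit. E TPGS) in a balanced cross-over, dosed in the dark (active) phase 4 h before lights on. Mean time per state was taken in 30 min intervals and compared by a linear mixed-effects repeated-measures t-test.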

Mus musculus [14] = assay: Sleep promoting activity in wild type mouse sleep EEG model assessed as increase in delta sleep at 100 mg/kg, po administered during dark or active phase 4 hrs prior to lights on measured for 2 hrs following drug administration; type: functional, organism-based; set-up: dose 100 mg/kg; summary of the method: as §2
Mus musculus [15] = assay: Sleep promoting activity in wild type mouse sleep EEG model assessed as increase in REM sleep at 100 mg/kg, po administered during dark or active phase 4 hrs prior to lights on measured for 2 hrs following drug administration; type: functional, organism-based; set-up: dose 100 mg/kg; summary of the method: as §2
Mus musculus [16] = assay: Sleep promoting activity in wild type mouse sleep EEG model assessed as reduction of active wake at 100 mg/kg, po administered during dark or active phase 4 hrs prior to lights on measured during first 30 mins after drug administration; type: functional, organism-based; set-up: dose 100 mg/kg; summary of the method: as §2
Mus musculus [17] = assay: Sleep promoting activity in wild type mouse sleep EEG model assessed as increase in delta sleep at 100 mg/kg, po administered during dark or active phase 4 hrs prior to lights on measured during first 30 mins after drug administration; type: functional, organism-based; set-up: dose 100 mg/kg; summary of the method: as §2
Mus musculus [18] = assay: Sleep promoting activity in wild type mouse sleep EEG model assessed as increase in REM sleep at 100 mg/kg, po administered during dark or active phase 4 hrs prior to lights on measured during first 30 mins after drug administration; type: functional, organism-based; set-up: dose 100 mg/kg; summary of the method: as §2
Mus musculus [19] = assay: Sleep promoting activity in wild type mouse sleep EEG model assessed as duration of sleep at 100 mg/kg, po administered during dark or active phase 4 hrs prior to lights on; type: functional; summary of the method: as §2
Mus musculus [20] = assay: Sleep promoting activity in OX2 receptor knockout mouse at 100 mg/kg, po administered during dark or active phase 4 hrs prior to lights on; type: functional, organism-based; set-up: dose 100 mg/kg; summary of the method: as §2
[21] = Plasma concentration in mouse at 100 mg/kg, po; type: ADME, organism-based; set-up: dose 100 mg/kg, route oral
CYP3A4 = CYP3A4 (Homo sapiens, UniProt P08684); assay: Time-dependent inhibition of CYP3A4 (unknown origin) assessed as IC50 shift ratio; type: ADME; conditions: read-out: Ratio IC50
Chain of CYP3A4 (P08684 whole entry): as the sequence (P08684 whole entry) above

Cytochrome P450 3A4 [22] = target: T3, Cytochrome P450 3A4; assay: Time-dependent inhibition of CYP3A4 (unknown origin); type: ADME; conditions: TDE = time-dependent effect

SMILES: Cc1ccc(-n2nccn2)c(C(=O)N2C[C@H](/C=C/c3ccc(F)cn3)CC[C@H]2C)c1
- Ki (Orexin receptor type 2 [1]): 0.003 µM
- Ki [2]: 0.017 µM
- IC50 (Orexin receptor type 2 [3]): 0.034 µM
- IC50 [4]: 0.14 µM

SMILES: Cc1ccc(-n2nccn2)c(C(=O)N2C[C@H](C#Cc3cccnc3O)CC[C@H]2C)c1
- Ki (Orexin receptor type 2 [1]): 0.024 µM
- Ki [2]: 0.024 µM

SMILES: Cc1ccc(-n2nccn2)c(C(=O)N2C[C@H](COc3ccc(F)cn3)CC[C@H]2C)c1
- Ki (Orexin receptor type 2 [1]): 0.0002 µM
- Ki [2]: 0.001 µM
- IC50 (Orexin receptor type 2 [3]): 0.015 µM
- IC50 [4]: 0.016 µM

SMILES: Cc1ccc(-n2nccn2)c(C(=O)N2C[C@H](C#Cc3ccncc3)CC[C@H]2C)c1
- Ki (Orexin receptor type 2 [1]): 0.007 µM
- Ki [2]: 0.026 µM

SMILES: Cc1ccc(-n2nccn2)c(C(=O)N2C[C@H](/C=C\c3ccc(F)cn3)CC[C@H]2C)c1
- Ki (Orexin receptor type 2 [1]): 0.028 µM
- Ki [2]: 0.135 µM
- IC50 (Orexin receptor type 2 [3]): 0.417 µM
- IC50 [4]: 0.706 µM

SMILES: Cc1ccc(-n2nccn2)c(C(=O)N2C[C@H](C#Cc3ccc(F)cn3)CC[C@H]2C)c1
- Ki (Orexin receptor type 2 [1]): 0.0011 µM
- Ki [2]: 0.0011 µM
- IC50 (Orexin receptor type 2 [3]): 0.024 µM
- IC50 [4]: 0.031 µM
- IC50 (Cytochrome P450 3A4 [5]): > 50 µM
- logD [6]: 3.7
- solubility [7]: 124 µM (≈ 50 µg/mL)
- fraction unbound [8]: 0.009
- fraction unbound [9]: 0.039
- clearance [10]: 1.6 mL/min/kg
- half-life [11]: 2 h
- INH [12]: 23 µM
- INH (Cytochrome P450 2C9): 32 µM
- INH (Cytochrome P450 2D6): > 50 µM
- Activity (Mus musculus [13]): Active
- Activity (Mus musculus [14]): Active
- Activity (Mus musculus [15]): Active
- Activity (Mus musculus [16]): Active
- Activity (Mus musculus [17]): Active
- Activity (Mus musculus [18]): Active
- Time (Mus musculus [19]): 2 h
- Activity (Mus musculus [20]): inactive
- AUC [21]: 60 µM·h
- IC50 shift (CYP3A4): > 6.4
- inhibition (INH) (Cytochrome P450 3A4 [22]): tde

SMILES: Cc1ccc(-n2nccn2)c(C(=O)N2C[C@H](C#Cc3cccc(CO)c3)CC[C@H]2C)c1
- Ki (Orexin receptor type 2 [1]): 0.00053 µM
- Ki [2]: 0.00056 µM
- IC50 (Orexin receptor type 2 [3]): 0.0063 µM
- IC50 [4]: 0.0063 µM
- IC50 (Cytochrome P450 3A4 [5]): 4 µM

SMILES: Cc1ccc(-n2nccn2)c(C(=O)N2C[C@H](C#Cc3ccnc(CO)c3)CC[C@H]2C)c1
- Ki (Orexin receptor type 2 [1]): 0.025 µM
- Ki [2]: 0.075 µM
- IC50 (Orexin receptor type 2 [3]): 0.1 µM
- IC50 [4]: 0.298 µM

SMILES: Cc1ccc(-n2nccn2)c(C(=O)N2C[C@H](C#Cc3cccnc3)CC[C@H]2C)c1
- Ki (Orexin receptor type 2 [1]): 0.041 µM
- Ki [2]: 0.107 µM
- IC50 (Orexin receptor type 2 [3]): 0.028 µM
- IC50 [4]: 0.083 µM

SMILES: Cc1ccc(-n2nccn2)c(C(=O)N2C[C@H](C#Cc3cc(CO)ccn3)CC[C@H]2C)c1
- Ki (Orexin receptor type 2 [1]): 0.042 µM
- Ki [2]: 0.076 µM

SMILES: Cc1ccc(-n2nccn2)c(C(=O)N2C[C@H](C#Cc3cncc(CO)c3)CC[C@H]2C)c1
- Ki (Orexin receptor type 2 [1]): 0.032 µM
- Ki [2]: 0.108 µM

SMILES: Cc1ccc(-n2nccn2)c(C(=O)N2C[C@H](C#Cc3ccccn3)CC[C@H]2C)c1
- Ki (Orexin receptor type 2 [1]): 0.011 µM
- Ki [2]: 0.027 µM
- IC50 (Orexin receptor type 2 [3]): 0.042 µM
- IC50 [4]: 0.1 µM

SMILES: Cc1ccc(-n2nccn2)c(C(=O)N2C[C@H](CCc3ccc(F)cn3)CC[C@H]2C)c1
- Ki (Orexin receptor type 2 [1]): 0.026 µM
- Ki [2]: 0.47 µM
- IC50 (Orexin receptor type 2 [3]): 0.145 µM
- IC50 [4]: 0.861 µM

SMILES: Cc1ccc(-n2nccn2)c(C(=O)N2C[C@H](C#Cc3cccc(CO)n3)CC[C@H]2C)c1
- Ki (Orexin receptor type 2 [1]): 0.0056 µM
- Ki [2]: 0.018 µM
- IC50 (Orexin receptor type 2 [3]): 0.026 µM
- IC50 [4]: 0.059 µM
- logD [6]: 2.1

SMILES: Cc1ccc(-n2nccn2)c(C(=O)N2C[C@H](C#Cc3ccc(CO)nc3)CC[C@H]2C)c1
- Ki (Orexin receptor type 2 [1]): 0.15 µM
- Ki [2]: 0.339 µM

SMILES: Cc1ccc(-n2nccn2)c(C(=O)N2C[C@H](C#Cc3cnccc3O)CC[C@H]2C)c1
- Ki (Orexin receptor type 2 [1]): 0.0075 µM
- Ki [2]: 0.866 µM
- IC50 (Orexin receptor type 2 [3]): 0.052 µM
- IC50 [4]: 3.88 µM

SMILES: Cc1ccc(-n2nccn2)c(C(=O)N2C[C@H](C#Cc3ccc(CO)cn3)CC[C@H]2C)c1
- Ki (Orexin receptor type 2 [1]): 0.13 µM
- Ki [2]: 0.211 µM
